Key:
Format in all cases: ADME, organism-based
[1] = Clearance in Wistar rat at 3 mg/kg, iv and 10 mg/kg, po; conditions: in vivo
[2] = Half life in Wistar rat at 3 mg/kg, iv and 10 mg/kg, po; conditions: in vivo
[3] = Volume of distribution at steady state in Wistar rat at 3 mg/kg, iv and 10 mg/kg, po; conditions: in vivo, read-out: Vdss
[4] = Bioavailability in Wistar rat at 3 mg/kg, iv and 10 mg/kg, po; conditions: in vivo
Outline: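 Male Han Wistar rats. The iv dose was given as a DMA/PEG/saline (40/40/20) solution and the po dose as a 0.1% HPMC suspension.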

Structure (SMILES) | clearance [1] | half-life [2] | Vd [3] | bioavailability [4]
COc1cncc(NC(=O)c2cc(NC(=O)c3cccc(C(C)(C)C#N)c3)ccc2C)c1 | 56 mL/min/kg | 30 min | 1.7 L/kg | –
CNc1ccc(NC(=O)c2cc(NC(=O)c3cccc(C(C)(C)C#N)c3)ccc2C)cn1 | 53.5 mL/min/kg | 36 min | 1.7 L/kg | 15%
Cc1ccc(NC(=O)c2cccc(C(C)(C)C#N)c2)cc1C(=O)Nc1cccnc1 | 42.5 mL/min/kg | 96 min | 2.5 L/kg | 17%
CC(=O)Nc1ccc(NC(=O)c2cc(NC(=O)c3cccc(C(C)(C)C#N)c3)ccc2C)cn1 | 64 mL/min/kg | 42 min | 2.7 L/kg | 10%
Cc1ccc(NC(=O)c2cc(NC(=O)c3cccc(C(C)(C)C#N)c3)ccc2C)cn1 | 47.5 mL/min/kg | 48 min | 2.9 L/kg | 73%
Cc1ccc(NC(=O)c2cccc(C(C)(C)C#N)c2)cc1C(=O)Nc1ccc(N)nc1 | 75.5 mL/min/kg | 36 min | 2.3 L/kg | –
Cc1cncc(NC(=O)c2cc(NC(=O)c3cccc(C(C)(C)C#N)c3)ccc2C)c1 | 32.5 mL/min/kg | 48 min | 1.4 L/kg | 4%

Continued, values first:

clearance [1] | half-life [2] | Vd [3] | bioavailability [4] | Structure (SMILES)
60 mL/min/kg | 54 min | 3.1 L/kg | 45% | Cc1ccc(NC(=O)c2cccc(C(C)(C)C#N)c2)cc1C(=O)Nc1cncc(Cl)c1
9.5 mL/min/kg | 60 min | 0.8 L/kg | 30% | Cc1ccc(NC(=O)c2cccc(C(C)(C)C#N)c2)cc1C(=O)Nc1cnc(N)c(Cl)c1
11 mL/min/kg | 84 min | 1.2 L/kg | 96% | Nc1ncc(NC(=O)c2cc(NC(=O)c3cccc(C(F)(F)F)c3)ccc2Cl)cc1Cl
8 mL/min/kg | 96 min | 1 L/kg | 78% | Cc1ccc(NC(=O)c2cccc(C(F)(F)F)c2)cc1C(=O)Nc1cnc(N)c(Cl)c1

Reference: ChEMBL document CHEMBL1143270, “Identification of amidoheteroaryls as potent inhibitors of mutant (V600E) B-Raf kinase with in vivo activity” (Bioorg Med Chem Lett, 2009)
